Data published in ChEMBL document CHEMBL3397043, “Synthesis, anticandidal activity of N(3)-(4-methoxyfumaroyl)-(S)-2,3-diaminopropanoic amide derivatives--novel inhibitors of glucosamine-6-phosphate synthase” (Eur J Med Chem, 2015).
pIC50: −log10 of the molar value.

How the values were obtained:
[1] = system: Staphylococcus epidermidis; experiment: Antimicrobial activity against Staphylococcus epidermidis PCM 2118 assessed as growth inhibition serial 2-fold dilution microtitre plate method; format: functional
Procedure, shortened: (§1)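 Bacterial MIC in Mueller Hinton Broth 2 (acid casein hydrolysate, beef extract, starch), pH 7.3. Growth was compared with control cultures and read on a microplate reader.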

Nakaseomyces glabratus = experiment: Antimicrobial activity against Candida glabrata DSM 11226 assessed as growth inhibition serial 2-fold dilution microtitre plate method; format: functional
Procedure, shortened: (§2)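 MIC by serial 2-fold broth dilution in microtitre plates. Medium was YNB with ammonium sulfate as nitrogen source, pH 5.0. Growth was compared with control cultures and read on a microplate reader.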

Escherichia coli = experiment: Antimicrobial activity against Escherichia coli PCM 2560 assessed as growth inhibition serial 2-fold dilution microtitre plate method; format: functional; procedure, shortened: as §1
Candida albicans = experiment: Antimicrobial activity against Candida albicans ATCC 10231 assessed as growth inhibition serial 2-fold dilution microtitre plate method; format: functional; procedure, shortened: as §2
[2] = Inhibition of Candida albicans glucosamine-6-phosphate synthase assessed as glucosamine-6-phosphate by Elson-Morgan method
Procedure, shortened: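 Enzyme source: cell-free extract of C. albicans GlcN-6-P synthase overproduced in E. coli. Incubated 37 °C for 30 min, stopped by 100 °C for 1 min. GlcN-6-P measured by modified Elson-Morgan. IC50 is the concentration giving 50% inhibition.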

Candida parapsilosis = experiment: Antimicrobial activity against Candida parapsilosis DSM 5784 assessed as growth inhibition serial 2-fold dilution microtitre plate method; format: functional; conditions: Lodderomyces parapsilosis; procedure, shortened: as §2
Pseudomonas aeruginosa = experiment: Antimicrobial activity against Pseudomonas aeruginosa ATCC 2756 assessed as growth inhibition serial 2-fold dilution microtitre plate method; format: functional; procedure, shortened: as §1
Staphylococcus aureus = experiment: Antimicrobial activity against Staphylococcus aureus ATCC 29213 assessed as growth inhibition serial 2-fold dilution microtitre plate method; format: functional; procedure, shortened: as §1
[3] = Binding affinity to immobilized artificial membrane PC DD2 (unknown origin) by UV/Vis detector model
Procedure, shortened: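 HPLC on an IAM PC DD2 column (3 cm × 4.6 mm, 300 Å pores). Mobile phase 0.1 M phosphate buffer pH 7.2 at 1 mL/min, UV detection at 254 nm. Dead time t0 taken from citric acid retention. Capacity factor k'IAM = (tr − t0)/t0, reported as log k'IAM.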

Bacillus subtilis = experiment: Antimicrobial activity against Bacillus subtilis ATCC 9372 assessed as growth inhibition serial 2-fold dilution microtitre plate method; format: functional; procedure, shortened: as §1

| MIC [1] [µg/mL] | MIC (Nakaseomyces glabratus) [µg/mL] | MIC (Escherichia coli) [µg/mL] | MIC (Candida albicans) [µg/mL] | pIC50 [2] | MIC (Candida parapsilosis) [µg/mL] | MIC (Pseudomonas aeruginosa) [µg/mL] | MIC (Staphylococcus aureus) [µg/mL] | log K [3] | MIC (Bacillus subtilis) [µg/mL] | SMILES |
| --- | --- | --- | --- | --- | --- | --- | --- | --- | --- | --- |
| > 1020 | > 1020 | > 1020 | 512 | 2.54 | > 1020 | > 1020 | > 1020 | 0.118 | > 1020 | COC(=O)/C=C/C(=O)NC[C@H](N)C(=O)N(C)C.Cl |
| > 2000 | > 2000 | > 2000 | > 2000 | 5.39 | > 2000 | > 2000 | > 2000 | -0.812 | > 2000 | COC(=O)/C=C/C(=O)NC[C@H](N)C(=O)O |
| > 1020 | > 1020 | > 1020 | 32 | 3.90 | > 1020 | > 1020 | > 1020 | -0.193 | > 1020 | CNC(=O)[C@@H](N)CNC(=O)/C=C/C(=O)OC.Cl |
| > 1020 | > 1020 | > 1020 | 4 | 4.09 | > 1020 | > 1020 | > 1020 | -0.362 | > 1020 | COC(=O)/C=C/C(=O)NC[C@H](N)C(N)=O.Cl |
